Consider nine molecules from PMC8521277 (The EMBO Journal, 2021).

For test [1], the system named is HeLa cells. Nature of the test: Localization of SL biosynthetic enzymes after Brefeldin A, immunofluorescence. Format: cell-based, human. The note with it: BFA 5 μg/ml, 30 min; SMS1 also in punctate structures.
In test [2] the test system is HeLa cells. Nature of the test: [3H]-sphingosine pulse-chase assay after expression of GCS constructs. The note with it: 8 h chase, two independent experiments; for increase in GSL production: transfected construct 16 h. Type of test: cell-based, human. In a few lines: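 HeLa cells were transfected with GCS constructs for 16 h, with non-transfected cells run alongside. Cells were pulse-labelled for 2 h with [3H]-sphingosine (final 0.1 μCi/ml) in serum-free DMEM with 1% fatty-acid-free BSA, then chased 8 h in complete medium with or without BFA (5 μg/ml). Lipids were extracted and resolved by HPTLC (chloroform/methanol/water 65:25:4). Total GSL radioactivity is given as fold change versus control, mean ± SD of two experiments, with Student's t-test.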

Test [3] deals with GRASP domain of GRASP55 (recombinant protein used for ITC). Nature of the test: ITC. In general terms: In ITC the heat of successive injections is recorded.
The subject of test [4] is endogenous GRASP55. Format: binding, human. The note with it: HA-tagged enzymes, WI-26 fibroblasts, anti-HA IP.
For test [5], the system named is GRASP55‐GFP. Put plainly: Co-immunoprecipitation of HA-tagged enzymes with GRASP55-GFP in HeLa cells. Format: binding, human. The note with it: anti-GFP IP, anti-HA blot. The method, boiled down: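 HeLa cells were co-transfected with HA-tagged GCS, LCS, GM3S or Gb3S plus GRASP55-GFP. Cells were lysed and immunoprecipitated with anti-GFP antibody or control IgG. Interaction was read by Western blotting with anti-HA antibody.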

As for `C[C@H]1CCC/C=C/[C@@H]2C[C@H](O)C[C@H]2[C@H](O)/C=C/C(=O)O1` [Brefeldin A, reference compound], in test [1], the “localization of SL biosynthetic enzymes (in words)” value is reported as “translocation of the enzymes back into the ER”. Also, in test [2] (BFA 5 μg/ml), the “effect on differences in GSL production between GCS constructs (in words)” value is on record as “neutralized these differences”.
On to “GCS C-terminal cytosolic tail peptide (biotinylated, WT)”, for which the Kd in test [3] was 2000 nM.

B1: GCS: GlcCer synthase, full‐length, expressed in cells (protein)
chain: MALLDLALEGMAVFGFVLFLVLWLMHFMAIIYTRLHLNKKATDKQPYSKLPGVSLLKPLKGVDPNLINNLETFFELDYPKYEVLLCVQDHDDPAIDVCKKLLGKYPNVDARLFIGGKKVGINPKINNLMPGYEVAKYDLIWICDSGIRVIPDTLTDMVNQMTEKVGLVHGLPYVADRQGFAATLEQVYFGTSHPRYYISANVTGFKCVTGMSCLMRKDVLDQAGGLIAFAQYIAEDYFMAKAIADRGWRFAMSTQVAMQNSGSYSISQFQSRMIRWTKLRINMLPATIICEPISECFVASLIIGWAAHHVFRWDIMVFFMCHCLAWFIFDYIQLRGVQGGTLCFSKLDYAVAWFIRESMTIYIFLSALWDPTISWRTGRYRLRCGGTAEEILDV
modifications: left off: HA (9aa), internal (between the two Gly residues of DPTISWRTGRYRLRCGGTAEEILDV), kept
On to B1, for which the “co-immunoprecipitation with endogenous GRASP55 (in words)” value in test [4] is “interaction of GCS and LCS with endogenous GRASP55 was also observed”. For the same molecule, the “co-immunoprecipitation with GRASP55-GFP (in words)” value in test [5] was “co‐immunoprecipitated with GRASP55‐GFP”.

B2: GCS‐HAC: GCS with a HA‐tag at the C‐terminus (protein, UniProt Q16739 1-394, looked up)
Ceramide glucosyltransferase: MALLDLALEGMAVFGFVLFLVLWLMHFMAIIYTRLHLNKKATDKQPYSKLPGVSLLKPLKGVDPNLINNLETFFELDYPKYEVLLCVQDHDDPAIDVCKKLLGKYPNVDARLFIGGKKVGINPKINNLMPGYEVAKYDLIWICDSGIRVIPDTLTDMVNQMTEKVGLVHGLPYVADRQGFAATLEQVYFGTSHPRYYISANVTGFKCVTGMSCLMRKDVLDQAGGLIAFAQYIAEDYFMAKAIADRGWRFAMSTQVAMQNSGSYSISQFQSRMIRWTKLRINMLPATIICEPISECFVASLIIGWAAHHVFRWDIMVFFMCHCLAWFIFDYIQLRGVQGGTLCFSKLDYAVAWFIRESMTIYIFLSALWDPTISWRTGRYRLRCGGTAEEILDV
modifications: C-terminal HA tag
Consider B2, for which the “increase in GSL production” value in test [2] was found to be 2.3 fold.

B3: GCS‐HAN: GCS with a HA‐tag in the N‐terminal tail (protein, UniProt Q16739 1-394, looked up)
Ceramide glucosyltransferase: MALLDLALEGMAVFGFVLFLVLWLMHFMAIIYTRLHLNKKATDKQPYSKLPGVSLLKPLKGVDPNLINNLETFFELDYPKYEVLLCVQDHDDPAIDVCKKLLGKYPNVDARLFIGGKKVGINPKINNLMPGYEVAKYDLIWICDSGIRVIPDTLTDMVNQMTEKVGLVHGLPYVADRQGFAATLEQVYFGTSHPRYYISANVTGFKCVTGMSCLMRKDVLDQAGGLIAFAQYIAEDYFMAKAIADRGWRFAMSTQVAMQNSGSYSISQFQSRMIRWTKLRINMLPATIICEPISECFVASLIIGWAAHHVFRWDIMVFFMCHCLAWFIFDYIQLRGVQGGTLCFSKLDYAVAWFIRESMTIYIFLSALWDPTISWRTGRYRLRCGGTAEEILDV
modifications: HA tag in N-terminal tail
Consider B3, for which the “increase in GSL production” value in test [2] is given as 2.6 fold.

B4: LCS: LacCer synthase, expressed in cells (protein)
chain: MRARRGLLRLPRRSLLAALFFFSLSSSLLYFVYVAPGIVNTYLFMMQAQGILIRDNVRTIGAQVYEQVLRSAYAKRNSSVNDSDYPLDLNHSETFLQTTTFLPEDFTYFANHTCPERLPSMKGPIDINMSEIGMDYIHELFSKDPTIKLGGHWKPSDCMPRWKVAILIPFRNRHEHLPVLFRHLLPMLQRQRLQFAFYVVEQVGTQPFNRAMLFNVGFQEAMKDLDWDCLIFHDVDHIPESDRNYYGCGQMPRHFATKLDKYMYLLPYTEFFGGVSGLTVEQFRKINGFPNAFWGWGGEDDDLWNRVQNAGYSVSRPEGDTGKYKSIPHHHRGEVQFLGRYALLRKSKERQGLDGLNNLNYFANITYDALYKNITVNLTPELAQVNEY
modifications: left off: HA, end not stated, kept
For the molecule B4, the “co-immunoprecipitation with endogenous GRASP55 (in words)” value in test [4] was “interaction of GCS and LCS with endogenous GRASP55 was also observed”. The “co-immunoprecipitation with GRASP55-GFP (in words)” value in test [5] was “co‐immunoprecipitated with GRASP55‐GFP”.

B5: Gb3S: Gb3 synthase, expressed in cells (protein)
chain: MSKPPDLLLRLLRGAPRQRVCTLFIIGFKFTFFVSIMIYWHVVGEPKEKGQLYNLPAEIPCPTLTPPTPPSHGPTPGNIFFLETSDRTNPNFLFMCSVESAARTHPESHVLVLMKGLPGGNASLPRHLGISLLSCFPNVQMLPLDLRELFRDTPLADWYAAVQGRWEPYLLPVLSDASRIALMWKFGGIYLDTDFIVLKNLRNLTNVLGTQSRYVLNGAFLAFERRHEFMALCMRDFVDHYNGWIWGHQGPQLLTRVFKKWCSIRSLAESRACRGVTTLPPEAFYPIPWQDWKKYFEDINPEELPRLLSATYAVHVWNKKSQGTRFEATSRALLAQLHARYCPTTHEAMKMYL
modifications: left off: HA, end not stated, kept
As to B5, the “co-immunoprecipitation with GRASP55-GFP (in words)” value in test [5] was “do not interact”.

B6: GCS‐Δ3C (protein)
chain: MALLDLALEGMAVFGFVLFLVLWLMHFMAIIYTRLHLNKKATDKQPYSKLPGVSLLKPLKGVDPNLINNLETFFELDYPKYEVLLCVQDHDDPAIDVCKKLLGKYPNVDARLFIGGKKVGINPKINNLMPGYEVAKYDLIWICDSGIRVIPDTLTDMVNQMTEKVGLVHGLPYVADRQGFAATLEQVYFGTSHPRYYISANVTGFKCVTGMSCLMRKDVLDQAGGLIAFAQYIAEDYFMAKAIADRGWRFAMSTQVAMQNSGSYSISQFQSRMIRWTKLRINMLPATIICEPISECFVASLIIGWAAHHVFRWDIMVFFMCHCLAWFIFDYIQLRGVQGGTLCFSKLDYAVAWFIRESMTIYIFLSALWDPTISWRTGRYRLRCGGTAEEI
modifications: left off: HA (9aa), internal (between the two Gly residues of DPTISWRTGRYRLRCGGTAEEI), kept
B6: the “co-immunoprecipitation with endogenous GRASP55 (in words)” value in test [4] was “impaired the interaction”.

B7: GM3S: GM3 synthase, expressed in cells (protein)
chain: MRTKAAGCAERRPLQPRTEAAAAPAGRAMPSEYTYVKLRSDCSRPSLQWYTRAQSKMRRPSLLLKDILKCTLLVFGVWILYILKLNYTTEECDMKKMHYVDPDHVKRAQKYAQQVLQKECRPKFAKTSMALLFEHRYSVDLLPFVQKAPKDSEAESKYDPPFGFRKFSSKVQTLLELLPEHDLPEHLKAKTCRRCVVIGSGGILHGLELGHTLNQFDVVIRLNSAPVEGYSEHVGNKTTIRMTYPEGAPLSDLEYYSNDLFVAVLFKSVDFNWLQAMVKKETLPFWVRLFFWKQVAEKIPLQPKHFRILNPVIIKETAFDILQYSEPQSRFWGRDKNVPTIGVIAVVLATHLCDEVSLAGFGYDLNQPRTPLHYFDSQCMAAMNFQTMHNVTTETKFLLKLVKEGVVKDLSGGIDREF
modifications: left off: HA, end not stated, kept
On to B7, for which the “co-immunoprecipitation with GRASP55-GFP (in words)” value in test [5] is “do not interact”.

In general, Kd refers to the constant that tells how readily two partners part at equilibrium.
